For assay [1], the target named is 5'-AMP-activated protein kinase catalytic subunit alpha-2 (Homo sapiens) (UniProt P54646). Put plainly: Inhibition of human recombinant AMPKa2 at 15 nM in presence of ATP by radiometric assay relative to control. Summed up: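 Panel of 327 recombinant human kinases, each assayed in vitro by radiometric activity assay in duplicate at a single inhibitor concentration per compound, chosen with reference to its ULK1 inhibition. Activity remaining was expressed as percent of vehicle control, and percent inhibition was calculated as 100 minus percent activity remaining.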
Sequence of 5'-AMP-activated protein kinase catalytic subunit alpha-2 (Homo sapiens) (P54646 whole entry, looked up): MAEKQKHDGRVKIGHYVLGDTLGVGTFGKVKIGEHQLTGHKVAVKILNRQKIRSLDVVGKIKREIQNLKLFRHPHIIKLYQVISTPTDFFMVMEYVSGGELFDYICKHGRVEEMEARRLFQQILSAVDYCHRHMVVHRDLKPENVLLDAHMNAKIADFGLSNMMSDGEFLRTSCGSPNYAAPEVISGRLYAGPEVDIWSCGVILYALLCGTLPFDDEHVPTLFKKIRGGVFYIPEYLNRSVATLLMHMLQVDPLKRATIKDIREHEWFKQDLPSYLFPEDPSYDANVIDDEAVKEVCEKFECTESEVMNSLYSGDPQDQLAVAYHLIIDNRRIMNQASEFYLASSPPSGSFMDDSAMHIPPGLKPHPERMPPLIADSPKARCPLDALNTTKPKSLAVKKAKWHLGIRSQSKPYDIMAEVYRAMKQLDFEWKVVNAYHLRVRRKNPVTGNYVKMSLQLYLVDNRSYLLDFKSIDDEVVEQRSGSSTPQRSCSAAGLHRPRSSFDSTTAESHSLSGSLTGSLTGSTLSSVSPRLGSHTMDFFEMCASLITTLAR

For assay [2], the target named is Mitogen-activated protein kinase 8 (Homo sapiens) (UniProt P45983). Put plainly: Inhibition of human recombinant JNK1 at 15 nM related to control ULK1.
Sequence of Mitogen-activated protein kinase 8 (Homo sapiens) (P45983 whole entry): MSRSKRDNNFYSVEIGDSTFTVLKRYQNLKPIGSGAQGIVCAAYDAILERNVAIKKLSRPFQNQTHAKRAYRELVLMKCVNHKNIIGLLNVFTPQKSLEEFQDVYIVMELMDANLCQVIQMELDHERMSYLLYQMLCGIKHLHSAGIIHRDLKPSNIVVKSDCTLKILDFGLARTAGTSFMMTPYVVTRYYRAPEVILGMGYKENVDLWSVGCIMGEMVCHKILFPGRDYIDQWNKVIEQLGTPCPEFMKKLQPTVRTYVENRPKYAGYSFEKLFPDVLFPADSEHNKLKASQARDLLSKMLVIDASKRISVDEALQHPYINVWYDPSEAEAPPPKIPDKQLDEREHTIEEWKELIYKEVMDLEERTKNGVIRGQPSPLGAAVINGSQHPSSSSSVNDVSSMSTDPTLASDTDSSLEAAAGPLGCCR
Assay [3] deals with T1, Protein kinase C zeta type (Homo sapiens) (UniProt Q05513).
T1 sequence (whole entry): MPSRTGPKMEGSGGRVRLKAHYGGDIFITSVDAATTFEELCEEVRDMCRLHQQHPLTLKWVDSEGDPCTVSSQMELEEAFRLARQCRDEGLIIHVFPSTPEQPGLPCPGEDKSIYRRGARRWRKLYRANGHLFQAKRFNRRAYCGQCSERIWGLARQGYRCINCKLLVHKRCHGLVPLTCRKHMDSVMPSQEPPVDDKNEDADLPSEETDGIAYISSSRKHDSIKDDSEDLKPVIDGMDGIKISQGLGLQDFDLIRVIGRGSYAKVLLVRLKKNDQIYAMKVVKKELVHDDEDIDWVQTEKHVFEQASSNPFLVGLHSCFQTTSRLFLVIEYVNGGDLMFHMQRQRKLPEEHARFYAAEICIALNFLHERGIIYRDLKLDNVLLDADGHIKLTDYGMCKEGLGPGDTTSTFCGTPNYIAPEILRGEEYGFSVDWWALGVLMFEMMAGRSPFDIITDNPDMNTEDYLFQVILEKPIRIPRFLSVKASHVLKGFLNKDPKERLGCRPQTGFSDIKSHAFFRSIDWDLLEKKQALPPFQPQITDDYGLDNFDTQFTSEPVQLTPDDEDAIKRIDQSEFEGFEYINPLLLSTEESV
Put plainly: Inhibition of human recombinant PKCz at 15 nM in presence of ATP by radiometric assay relative to control.

Assay [4] addresses Serine/threonine-protein kinase PAK 3 (Homo sapiens) (UniProt O75914). Put plainly: Inhibition of human recombinant PAK3 at 15 nM in presence of ATP by radiometric assay relative to control.
For assay [5], the target named is T2, Serine/threonine-protein kinase Nek2 (Homo sapiens) (UniProt P51955).
T2 sequence (whole entry): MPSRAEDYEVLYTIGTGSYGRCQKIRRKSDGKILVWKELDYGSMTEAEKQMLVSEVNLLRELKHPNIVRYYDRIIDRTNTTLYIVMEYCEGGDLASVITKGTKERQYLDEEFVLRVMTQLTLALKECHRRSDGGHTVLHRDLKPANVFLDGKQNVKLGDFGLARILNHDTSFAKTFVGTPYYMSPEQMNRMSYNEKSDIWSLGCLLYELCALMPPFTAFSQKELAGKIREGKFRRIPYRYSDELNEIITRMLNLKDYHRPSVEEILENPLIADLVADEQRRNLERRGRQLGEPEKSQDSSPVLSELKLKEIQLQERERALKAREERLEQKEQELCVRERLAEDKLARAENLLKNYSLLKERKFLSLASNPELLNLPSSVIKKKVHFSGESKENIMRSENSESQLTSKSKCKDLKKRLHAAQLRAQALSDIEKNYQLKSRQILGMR
Put plainly: Inhibition of human recombinant NEK2 at 15 nM related to control ULK1.

Assay [6] concerns the target Transient receptor potential cation channel subfamily M member 7 (Homo sapiens) (UniProt Q96QT4). Put plainly: Inhibition of human recombinant ChaK1 at 15 nM related to control ULK1.
In assay [7] the target is Serine/threonine-protein kinase 10 (Homo sapiens) (UniProt O94804). Put plainly: Inhibition of human recombinant LOK at 15 nM related to control ULK1.
Sequence of Serine/threonine-protein kinase 10 (Homo sapiens) (O94804 whole entry, looked up): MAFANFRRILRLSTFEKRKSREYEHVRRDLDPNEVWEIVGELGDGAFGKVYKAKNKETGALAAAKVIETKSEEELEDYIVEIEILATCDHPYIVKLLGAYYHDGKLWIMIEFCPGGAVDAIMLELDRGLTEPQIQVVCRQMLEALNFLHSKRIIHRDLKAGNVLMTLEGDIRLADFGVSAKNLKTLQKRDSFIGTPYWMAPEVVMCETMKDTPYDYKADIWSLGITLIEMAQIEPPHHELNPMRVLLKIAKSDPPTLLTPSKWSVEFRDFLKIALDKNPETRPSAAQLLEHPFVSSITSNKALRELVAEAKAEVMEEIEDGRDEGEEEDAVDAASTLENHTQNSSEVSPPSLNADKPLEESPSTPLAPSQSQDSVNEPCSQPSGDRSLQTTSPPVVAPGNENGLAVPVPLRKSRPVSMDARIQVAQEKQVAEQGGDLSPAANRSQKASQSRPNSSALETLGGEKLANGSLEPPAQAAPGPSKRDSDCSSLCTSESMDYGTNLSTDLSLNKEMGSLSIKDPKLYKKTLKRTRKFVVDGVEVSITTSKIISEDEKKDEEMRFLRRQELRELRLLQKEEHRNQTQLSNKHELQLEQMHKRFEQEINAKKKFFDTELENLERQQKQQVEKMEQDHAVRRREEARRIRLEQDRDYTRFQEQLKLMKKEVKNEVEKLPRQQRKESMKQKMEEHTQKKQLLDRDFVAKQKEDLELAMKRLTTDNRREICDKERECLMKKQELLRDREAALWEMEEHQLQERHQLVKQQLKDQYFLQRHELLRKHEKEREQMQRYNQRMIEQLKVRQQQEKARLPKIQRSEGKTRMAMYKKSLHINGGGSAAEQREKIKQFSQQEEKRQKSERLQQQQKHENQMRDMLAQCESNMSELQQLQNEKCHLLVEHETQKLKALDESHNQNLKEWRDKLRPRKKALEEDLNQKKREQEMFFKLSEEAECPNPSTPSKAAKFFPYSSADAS
Assay [8] addresses T3, Tribbles homolog 2 (Homo sapiens) (UniProt Q92519).
T3 sequence (whole entry): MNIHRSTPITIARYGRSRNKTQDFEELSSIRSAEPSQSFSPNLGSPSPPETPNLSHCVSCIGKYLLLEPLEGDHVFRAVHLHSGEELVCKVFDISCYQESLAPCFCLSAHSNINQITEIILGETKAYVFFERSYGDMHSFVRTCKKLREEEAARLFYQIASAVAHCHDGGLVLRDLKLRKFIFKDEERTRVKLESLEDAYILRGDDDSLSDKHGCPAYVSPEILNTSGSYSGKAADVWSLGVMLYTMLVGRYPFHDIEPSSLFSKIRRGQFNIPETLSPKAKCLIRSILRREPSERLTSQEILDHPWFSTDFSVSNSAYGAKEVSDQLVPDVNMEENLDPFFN
Put plainly: Inhibition of human recombinant Trb2 at 15 nM in presence of ATP by radiometric assay relative to control.

In assay [9] the target is Death-associated protein kinase 2 (Homo sapiens) (UniProt Q9UIK4). Put plainly: Inhibition of human recombinant DAPK2 at 15 nM related to control ULK1.
The target in assay [10] is Glycogen synthase kinase-3 beta (Homo sapiens) (UniProt P49841). Put plainly: Inhibition of human recombinant GSK3B at 15 nM related to control ULK1.
Sequence of Glycogen synthase kinase-3 beta (Homo sapiens) (P49841 whole entry, looked up): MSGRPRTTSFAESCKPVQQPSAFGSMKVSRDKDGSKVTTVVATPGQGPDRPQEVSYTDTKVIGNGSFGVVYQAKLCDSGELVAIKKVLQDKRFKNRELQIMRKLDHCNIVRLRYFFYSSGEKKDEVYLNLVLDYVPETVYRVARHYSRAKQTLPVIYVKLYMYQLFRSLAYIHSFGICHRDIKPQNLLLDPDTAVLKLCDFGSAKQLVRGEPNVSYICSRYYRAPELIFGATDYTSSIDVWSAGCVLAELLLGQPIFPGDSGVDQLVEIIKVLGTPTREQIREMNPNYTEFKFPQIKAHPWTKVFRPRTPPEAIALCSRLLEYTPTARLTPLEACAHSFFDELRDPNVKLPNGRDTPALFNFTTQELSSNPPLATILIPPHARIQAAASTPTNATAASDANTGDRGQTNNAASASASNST
In assay [11] the target is Macrophage-stimulating protein receptor (Homo sapiens) (UniProt Q04912). Put plainly: Inhibition of human recombinant RON at 40 nM related to control ULK1.
Sequence of Macrophage-stimulating protein receptor (Homo sapiens) (Q04912 25-304 limits assumed): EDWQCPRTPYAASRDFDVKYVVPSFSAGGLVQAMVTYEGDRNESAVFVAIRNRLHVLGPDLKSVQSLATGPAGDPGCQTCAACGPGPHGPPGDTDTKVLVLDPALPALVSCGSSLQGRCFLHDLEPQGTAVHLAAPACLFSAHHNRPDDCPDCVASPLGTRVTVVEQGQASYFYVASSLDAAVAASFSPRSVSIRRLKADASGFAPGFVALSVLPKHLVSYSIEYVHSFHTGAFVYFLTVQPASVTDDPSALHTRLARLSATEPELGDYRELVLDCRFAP
Sequence of Macrophage-stimulating protein receptor (Homo sapiens) (Q04912 310-1400 limits assumed): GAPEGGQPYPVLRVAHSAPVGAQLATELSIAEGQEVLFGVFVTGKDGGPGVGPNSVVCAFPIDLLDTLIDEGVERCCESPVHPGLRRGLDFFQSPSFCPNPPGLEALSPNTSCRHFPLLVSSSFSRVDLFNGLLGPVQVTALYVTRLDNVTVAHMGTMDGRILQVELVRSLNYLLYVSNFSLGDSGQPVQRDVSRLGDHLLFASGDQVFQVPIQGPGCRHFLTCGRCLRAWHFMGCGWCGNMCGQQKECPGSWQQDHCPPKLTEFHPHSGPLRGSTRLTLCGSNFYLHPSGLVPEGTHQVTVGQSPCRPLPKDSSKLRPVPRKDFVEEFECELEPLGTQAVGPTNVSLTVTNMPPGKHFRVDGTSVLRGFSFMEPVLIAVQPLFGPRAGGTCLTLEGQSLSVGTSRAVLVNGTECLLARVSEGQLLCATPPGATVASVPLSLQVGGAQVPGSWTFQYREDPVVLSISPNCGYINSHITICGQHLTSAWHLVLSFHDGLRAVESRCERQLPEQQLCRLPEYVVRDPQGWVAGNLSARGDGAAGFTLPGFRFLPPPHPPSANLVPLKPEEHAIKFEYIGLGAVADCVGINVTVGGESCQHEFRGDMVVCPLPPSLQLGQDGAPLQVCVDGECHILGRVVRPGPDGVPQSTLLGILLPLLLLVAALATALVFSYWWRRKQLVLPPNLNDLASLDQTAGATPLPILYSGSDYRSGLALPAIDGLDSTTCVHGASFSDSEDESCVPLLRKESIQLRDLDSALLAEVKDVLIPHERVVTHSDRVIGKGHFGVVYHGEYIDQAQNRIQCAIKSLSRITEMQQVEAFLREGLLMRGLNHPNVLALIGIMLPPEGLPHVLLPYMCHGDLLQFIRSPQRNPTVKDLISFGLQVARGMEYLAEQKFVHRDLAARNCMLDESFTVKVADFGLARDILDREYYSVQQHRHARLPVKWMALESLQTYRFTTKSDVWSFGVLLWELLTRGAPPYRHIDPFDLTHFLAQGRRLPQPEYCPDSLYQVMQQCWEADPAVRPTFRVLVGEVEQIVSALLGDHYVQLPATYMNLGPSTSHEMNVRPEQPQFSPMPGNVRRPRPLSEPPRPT
For assay [12], the target named is Tyrosine-protein kinase Lck (Homo sapiens) (UniProt P06239). Put plainly: Inhibition of human recombinant LCK at 40 nM related to control ULK1.
Sequence of Tyrosine-protein kinase Lck (Homo sapiens) (P06239 2-509 limits assumed): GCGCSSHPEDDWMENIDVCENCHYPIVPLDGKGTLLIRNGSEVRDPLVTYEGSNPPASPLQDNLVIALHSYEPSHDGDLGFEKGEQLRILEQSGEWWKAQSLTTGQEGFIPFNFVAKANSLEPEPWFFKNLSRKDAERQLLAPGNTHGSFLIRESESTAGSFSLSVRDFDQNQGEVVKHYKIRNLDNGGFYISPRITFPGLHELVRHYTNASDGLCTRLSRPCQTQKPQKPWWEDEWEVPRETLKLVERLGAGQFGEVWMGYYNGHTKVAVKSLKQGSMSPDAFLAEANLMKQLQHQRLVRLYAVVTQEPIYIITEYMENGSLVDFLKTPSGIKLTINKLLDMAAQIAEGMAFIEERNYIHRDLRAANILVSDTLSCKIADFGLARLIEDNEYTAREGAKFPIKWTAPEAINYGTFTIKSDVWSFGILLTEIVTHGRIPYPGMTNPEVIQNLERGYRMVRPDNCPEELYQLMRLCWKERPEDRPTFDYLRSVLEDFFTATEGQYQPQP
For assay [13], the target named is Ribosomal protein S6 kinase alpha-2 (Homo sapiens) (UniProt Q15349). Put plainly: Inhibition of human recombinant RSK3 at 40 nM related to control ULK1.
Sequence of Ribosomal protein S6 kinase alpha-2 (Homo sapiens) (Q15349 whole entry): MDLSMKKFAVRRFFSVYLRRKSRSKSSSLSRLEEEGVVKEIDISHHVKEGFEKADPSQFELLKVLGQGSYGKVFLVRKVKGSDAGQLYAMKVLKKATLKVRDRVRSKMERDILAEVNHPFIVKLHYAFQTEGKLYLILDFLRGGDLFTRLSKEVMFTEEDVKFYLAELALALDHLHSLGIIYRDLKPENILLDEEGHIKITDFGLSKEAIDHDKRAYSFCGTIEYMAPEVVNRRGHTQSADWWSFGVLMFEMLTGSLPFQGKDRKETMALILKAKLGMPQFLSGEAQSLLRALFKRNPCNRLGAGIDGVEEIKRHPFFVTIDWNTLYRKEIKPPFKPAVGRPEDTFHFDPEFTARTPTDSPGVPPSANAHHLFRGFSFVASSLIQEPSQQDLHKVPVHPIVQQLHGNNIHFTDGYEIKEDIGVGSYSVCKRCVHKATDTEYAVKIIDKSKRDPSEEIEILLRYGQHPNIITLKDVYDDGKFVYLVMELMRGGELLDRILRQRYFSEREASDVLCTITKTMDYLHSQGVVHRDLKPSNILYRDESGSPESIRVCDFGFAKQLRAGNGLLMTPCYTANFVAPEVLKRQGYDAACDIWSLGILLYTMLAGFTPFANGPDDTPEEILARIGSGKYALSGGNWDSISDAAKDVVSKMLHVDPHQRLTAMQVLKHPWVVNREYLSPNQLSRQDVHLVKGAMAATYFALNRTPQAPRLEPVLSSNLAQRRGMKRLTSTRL
In assay [14] the target is Non-receptor tyrosine-protein kinase TYK2 (Homo sapiens) (UniProt P29597). Put plainly: Inhibition of human recombinant TYK2 at 40 nM related to control ULK1.
The target of assay [15] is Serine/threonine-protein kinase PAK 4 (Homo sapiens) (UniProt O96013). Put plainly: Inhibition of human recombinant PAK4 at 40 nM related to control ULK1.
Assay [16] deals with Ribosomal protein S6 kinase alpha-2 (Homo sapiens) (UniProt Q15349). Put plainly: Inhibition of human recombinant RSK3 at 500 nM in presence of ATP by radiometric assay relative to control.

In ChEMBL document CHEMBL5653631, “A Potent and Selective ULK1 Inhibitor Suppresses Autophagy and Sensitizes Cancer Cells to Nutrient Stress” (iScience, 2018) one finds inhibition and fold change (FC) data, which are given here for three compounds.

Turning to `CC(C)[C@H](NC(=O)c1cc(-c2cnn3cc(-c4ccc(OCCN5CCCCC5)cc4)cnc23)cs1)C(F)(F)F`, the inhibition in assay [1] turned out to be 83%; in assay [3], 0%; in [4], 4%; in assay [8], 36%. The fold change (FC) was determined as 0.09 in assay [2]; 0.14 in assay [5]; 0.14 in assay [6]; 0 in assay [7]; 0.07 in assay [9]; 0.13 in [10].

Regarding `O=C(N[C@@H](C1CC1)C(F)(F)F)c1cc(-c2cnn3cc(-c4ccc(F)cc4)cnc23)cs1`, the fold change (FC) is 0 in assay [11]; 0 in assay [12]; 0 in assay [13]; 0.01 in [14]; 0.11 in [15].

Take `CNC(=O)c1ccccc1Oc1nc(Nc2cc(OC)c(OC)c(OC)c2)ncc1Br`: the inhibition in assay [16] came out at 49%.
